The nature of series [1]: (§1) Concentration (30 mg/kg, p.o.) in rat plasma after 2 hours. The format is ADME, organism-based. The settings on record: plasma, po. The gist of the method: (§2)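 Male rats (RA238), fasted overnight, given 30 mg/kg by oral gavage (5 mL/kg) in 20% Cremophore EL/water (w/w). Plasma and hypothalamus were sampled at 2 and 6 h post-dose and levels measured by LC-MS. Values are the mean of 3-6 animals per time point, as µg/mL plasma and µg/g hypothalamus.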

A short description of series [2]: (§3) Concentration (30 mg/kg, p.o.) in rat hypothalamus after 6 hours. The format is ADME, organism-based. As to conditions: hypothalamus, po. An outline of the steps: as §2
In series [3] the target is T1, Neuropeptide Y receptor type 5 (Homo sapiens, UniProt Q15761).
T1 sequence (Q15761 whole entry): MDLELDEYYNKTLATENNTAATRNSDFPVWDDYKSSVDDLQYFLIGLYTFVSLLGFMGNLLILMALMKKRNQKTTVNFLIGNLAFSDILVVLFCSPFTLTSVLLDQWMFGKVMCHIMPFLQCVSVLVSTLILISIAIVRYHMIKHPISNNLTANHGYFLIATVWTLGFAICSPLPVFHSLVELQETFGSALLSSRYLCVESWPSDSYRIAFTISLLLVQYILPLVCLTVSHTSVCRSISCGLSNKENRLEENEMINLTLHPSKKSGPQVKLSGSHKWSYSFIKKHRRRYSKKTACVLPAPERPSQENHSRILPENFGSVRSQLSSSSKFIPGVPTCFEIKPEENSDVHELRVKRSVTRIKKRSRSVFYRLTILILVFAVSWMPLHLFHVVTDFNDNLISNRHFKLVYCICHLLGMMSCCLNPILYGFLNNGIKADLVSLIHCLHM
Put plainly: In vitro binding affinity against human neuropeptide Y5 receptor measured as Ca+ response. An outline of the steps:
(§4)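 Reported as IC50 (nM), each value the mean of three separate experiments.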

Series [4] deals with T2, Neuropeptide Y receptor type 5 (Rattus norvegicus, UniProt Q63634).
T2 sequence (Q63634 whole entry): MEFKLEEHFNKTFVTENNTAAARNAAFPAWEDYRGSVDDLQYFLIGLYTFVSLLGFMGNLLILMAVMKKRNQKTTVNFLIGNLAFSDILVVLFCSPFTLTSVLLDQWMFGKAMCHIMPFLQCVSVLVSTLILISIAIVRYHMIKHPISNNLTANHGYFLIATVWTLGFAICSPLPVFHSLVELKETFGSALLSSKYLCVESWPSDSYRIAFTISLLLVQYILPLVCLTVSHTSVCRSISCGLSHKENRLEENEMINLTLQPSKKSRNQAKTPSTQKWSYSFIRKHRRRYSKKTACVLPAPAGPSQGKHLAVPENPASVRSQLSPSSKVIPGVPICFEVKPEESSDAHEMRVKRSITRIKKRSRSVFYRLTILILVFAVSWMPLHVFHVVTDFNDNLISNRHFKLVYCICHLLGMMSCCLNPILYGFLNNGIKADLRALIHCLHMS
The experiment in a line: In vitro binding affinity against rat neuropeptide Y5 receptor. The gist of the method: as §4

Series [5] is described as follows: (§5) Concentration (30 mg/kg, p.o.) in rat hypothalamus after 2 hours. The format is ADME, organism-based. The settings on record: hypothalamus, po. An outline of the steps:
as §2

Series [6] in a line: (§6) Concentration (30 mg/kg, p.o.) in rat plasma after 6 hours. It counts as ADME, organism-based. The settings on record: plasma, po. The gist of the method: as §2
The target in series [7] is T1, Neuropeptide Y receptor type 5. Put plainly: In vitro binding affinity against human neuropeptide Y5 receptor.
Series [8] concerns Rattus norvegicus. The description is as §1. As to conditions: in vivo, po, 2 h. It counts as ADME, organism-based. The gist of the method:
as §2

Series [9] relates to Rattus norvegicus. The series is described as §3. The format is ADME, organism-based. The settings on record: in vivo, po, 6 h. The gist of the method:
as §2

For series [10], the system named is Rattus norvegicus. Described as §5. The format is ADME, organism-based. The settings on record: in vivo, po, 2 h. An outline of the steps:
as §2

Series [11] concerns Rattus norvegicus. The description is as §6. It counts as ADME, organism-based. The settings on record: in vivo, po, 6 h. An outline of the steps:
as §2

Values joined by “and” are separate entries in the source; they are usually repeats but may differ in a detail not shown here. Identical values can stand only once.

In the case of `Cc1ccc2c(c1)-c1nc(NCC3CCN(C(=O)[C@H]4CCCO4)CC3)sc1CCO2`, the concentration at 2 h in [1] was determined as 870 ng/mL; in series [5] it was 1460 ng/g. In addition, the results for the concentration at 6 h in series [2] and in series [6] were 400 ng/g and 260 ng/mL, respectively. The half-inhibitory concentration (IC50) – broadly, the concentration that inhibits the measured activity by half – in series [3] turned out to be 40 nM; in [4], 2.9 nM; in series [7] it was 5 nM.
In the case of `O=C([C@@H]1CCCO1)N1CCC(CNc2nc3c(s2)CCCc2ccc(F)cc2-3)CC1`, the Concentration in the series on Rattus norvegicus [8] was 1600 ng/mL; in the series with Rattus norvegicus [9], 1.33 µg/g and 0.64 µg/g; in the series on Rattus norvegicus [10], 6.69 µg/g; with Rattus norvegicus [11], 320 ng/mL and 140 ng/mL. Also, the concentration at 2 h in [1] turned out to be 1600 ng/mL; in series [5] it was 6690 ng/g. Further, the IC50 in series [7] stood at 2 nM.
Take `CCCCC(=O)N1CCC(CNc2nc3c(s2)CCOc2ccc(F)cc2-3)CC1`: the values for the concentration at 2 h in series [1] and in [5] were 740 ng/mL and 2230 ng/g, respectively. In addition, the concentration at 6 h was found to be 260 ng/g in series [2] and 70 ng/mL in series [6]. Also, the half-inhibitory concentration (IC50) amounted to 100 nM in series [3], 6 nM in [4] and 7 nM in series [7].
